In the library only some 1.9% were active in any assay of this set; here they are far more common.
CHRM5 agonist = agonists of human muscarinic M5 receptor (CHRM5); P08912; CHO-K1 hM5 cells, Fluo-8 calcium fluorescence; 0% DMSO wells, 100% maximal acetylcholine response; activation, % at 3 µM; 0.19% of 360,000 active;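 active = activation above the run's mean over test compounds plus 3 SD, cut at about 23% in these data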;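 also: signal is peak over basal fluorescence ratio across the kinetic read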
CHRM4 antagonist = CHRM4 antagonism in calcium assay | P08173 | CHO-hM4 cells, ACh EC80, Fluo-8 calcium fluorescence | inhibition, % at 3 µM | 0.73% of 360,000 active | AID 624125;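 active = inhibition above its plate's cutoff, the mean inhibition of sample wells plus 3 SD, cut at about 27% in these data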;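 also: 0% = acetylcholine EC80 with DMSO and 100% = DMSO without agonist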
Target sequence (P08173 whole entry, looked up): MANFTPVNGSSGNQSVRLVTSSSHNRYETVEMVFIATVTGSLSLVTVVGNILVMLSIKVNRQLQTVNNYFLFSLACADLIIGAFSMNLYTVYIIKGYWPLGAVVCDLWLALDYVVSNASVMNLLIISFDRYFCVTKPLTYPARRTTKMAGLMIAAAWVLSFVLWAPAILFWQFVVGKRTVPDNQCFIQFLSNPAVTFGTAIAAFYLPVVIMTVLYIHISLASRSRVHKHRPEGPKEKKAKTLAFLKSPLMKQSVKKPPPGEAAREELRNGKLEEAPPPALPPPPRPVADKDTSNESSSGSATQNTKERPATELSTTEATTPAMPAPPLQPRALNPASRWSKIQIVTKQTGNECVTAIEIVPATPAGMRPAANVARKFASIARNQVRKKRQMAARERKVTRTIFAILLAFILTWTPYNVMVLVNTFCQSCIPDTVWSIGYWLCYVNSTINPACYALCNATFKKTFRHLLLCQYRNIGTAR
M5 PAM = potentiates acetylcholine response at human M5 receptor | P08912 | CHO-K1 hM5, Fluo-8 calcium, ACh EC20 PAM; 0% = ACh EC20, 100% = ACh EC100 | activation, % at 3 µM | 0.3% of 360,000 active | AID 624038;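 active = activation above the run cutoff, the mean activation of all test compounds plus 3 SD, cut at about 18% in these data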
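Test system: CHO-K1 hM5 cells / Doses: single-point, 3 µM nominal / Times: Post-acetylcholine fluorescence recording 140 s / Technique: Fluo-8 calcium fluorescence / Measure: Max/basal fluorescence ratio as % of EC20–EC100 ACh window / Benchmarks: low control EC20 acetylcholine (0%), high control EC100 acetylcholine (100%) / Replicates: one well per compound, no replicates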
CHRM5 antagonist = antagonists of human muscarinic M5 receptor (CHRM5). inhibition, % at 3 µM. AID 624040. CHO-hM5 cells, Fluo-8 calcium fluorescence, ACh EC80. P08912. 0.59% of 360,000 active;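 active = inhibition above a per-plate cutoff, the mean of that plate's test compounds plus 3 SD, cut at about 27% in these data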;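 also: 0% = acetylcholine EC80 with DMSO and 100% = DMSO without agonist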
CHRM4 agonist = CHRM4 agonism in calcium assay. P08173. CHO-K1 hM4/Gqi5, Fluo-8 calcium fluorescence; vehicle 0%, full acetylcholine response 100%. activation, % at 3 µM. 0.14% of 360,000 active;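 active = activation above the run mean over all test wells plus 3 SD, cut at about 32% in these data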;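 also: peak over basal fluorescence ratio per well then scaled between controls; 0% = DMSO wells and 100% = acetylcholine at EC100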
CHRM4 PAM = positive allosteric modulators of human muscarinic M4 receptor; 0.4% of 360,000 active; activation, % at 3 µM; P08173; CHO-K1 hM4/Gqi5, Fluo-8 calcium fluorescence, ACh EC20; 0% = ACh EC20, 100% = maximal ACh;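 active = activation above its plate's cutoff, the mean activation of sample wells plus 3 SD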
The depositor's hits bear a star.

SMILES	CHRM5 agonist	CHRM4 antagonist	M5 PAM	CHRM5 antagonist	CHRM4 agonist	CHRM4 PAM
COc1ccc(C(=O)OCC(=O)NC(=O)Nc2ccccc2F)c(OC)c1	1	9	-8	14	0	21*
CCCNC(=O)C1(C)CCCN(Cc2ccccc2C#N)C1 (stereo unspecified)	0	6	1	4	1	3
CCN(CC)CCNC(=O)c1ccc(NC(=O)c2ccc(S(=O)(=O)N3CCCC3)cc2)cc1	-7	6	3	7	1	-3
NC(=O)CCCn1c(C(=O)c2cc(Cl)c(N)c(Cl)c2)c2ccc(C(F)(F)F)cc2[n+]1[O-]	3	-9	-2	12	7	9
OC(CNCCC1C=Nc2ccccc21)Cn1c2ccc(Cl)cc2c2cc(Cl)ccc21 (stereo unspecified)	9	37*	2	6	18	-11
O=C(NCCCNC(=O)c1cnccn1)c1ccc(Cl)c(Cl)c1	-1	60*	-9	27	-3	-14
CNC(=O)C(=O)NCCN1CCN(S(=O)(=O)c2ccc3ccccc3c2)CC1	-2	1	3	3	-1	8
CCc1nc2ccc(C(=O)NCCCn3ccnc3)cn2c1N(C)C(=O)COc1ccccc1	-1	-1	-3	7	0	2
Cc1ccc(NC(=O)C2CCN(S(=O)(=O)c3cc([N+](=O)[O-])ccc3Cl)CC2)nc1	1	21	-21	18	16	-9
CC(=O)N1CCN(Cc2cc(=O)oc3ccccc23)CC1	1	4	-6	10	0	-5
CCC(C(=O)NCCC(C)C)n1ccc2cc(S(=O)(=O)N3CCCCC3)ccc21 (stereo unspecified)	0	11	-12	34*	18	-14
COc1ccc(Cn2cc(F)c(=O)n(C)c2=O)cc1[N+](=O)[O-]	3	-7	18*	-9	1	0
O=C(NCc1ccccc1)C1=C[C@@H](c2coc3ccccc3c2=O)C[C@@H](OCCCCO)O1	-4	3	-9	28*	6	-11
O=C(Nc1ccc2nc(-c3ccco3)c(-c3ccco3)nc2c1)N1CCN(c2ccccn2)CC1	2	8	20*	25	12	-15
O=C(OCc1ccccc1)N(CCCCN(CCCNCc1ccccc1)C(=O)OCc1ccccc1)CCCNCc1ccccc1	-10	65*	-14	21	26	-11
S=C(Nc1ccc(Cl)c(Cl)c1)NC1CCN(Cc2ccccc2)CC1	19	38*	-14	33*	46*	3
COCCn1c(SCC(=O)Nc2ccc(NC(=O)c3ccco3)c(OC)c2)nc2ccccc2c1=O	1	-15	-15	5	1	20*
O=C(NC1CCCCC1)C(c1ccccc1)N1CCCC1 (stereo unspecified)	-13	46*	-29	12	0	-17
CCc1noc(C)c1C(=O)OC(C)C(=O)Nc1ccc(Cl)cn1 (stereo unspecified)	-6	-2	-2	8	1	-1
Cc1nnc2ccc(Oc3ccc(-c4ccccc4)cc3)nn12	1	18	-15	34*	10	-19
O=C(CC[C@H]1O[C@@H](n2cnc3c(NC(=O)c4ccccc4)ncnc32)[C@H](O)[C@@H]1O)NCc1ccc2c(c1)OCO2	1	-12	2	0	0	8
CC(C)C(NC(=O)c1cccc(S(=O)(=O)N2CCOCC2)c1)C(=O)NCc1ccc(Cl)cc1 (stereo unspecified)	-4	-11	-4	0	3	5
COc1ccc(CC(=O)Nc2cccc(-c3nnc(-c4ccc(C)cc4)o3)c2)cc1OC	4	2	-5	-3	6	-10
O=C(O)CCSc1ccccn1	1	3	3	-8	4	13
C[C@@H](NC(=O)[C@@H]1CCCN1C(=O)[C@@H]1CCCN1C(=O)c1cccc2ccccc12)c1ccccc1	3	-15	-3	-7	2	10
SMILES	CHRM5 agonist	CHRM4 antagonist	M5 PAM	CHRM5 antagonist	CHRM4 agonist	CHRM4 PAM
CCOc1ccc(NS(=O)(=O)c2ccc(NC(=S)NC(=O)C(C)C)cc2)cc1	12	0	1	6	7	0
NS(=O)(=O)c1ccc(CCNC(=O)NC2(C(F)(F)F)Oc3ccccc3O2)cc1	-13	7	31*	-12	0	-7
COC(=O)c1cnc(Oc2ccc(NC(=O)NC(=O)c3c(F)cccc3Cl)cc2)cc1C(F)(F)F	1	-1	1	13	0	3
CC(NC(=O)CN1C(=O)NC(C)(c2cccc3ccccc23)C1=O)c1ccccc1 (stereo unspecified)	-1	3	2	8	7	-1
CC[N+](C)(CC)CCOC(=O)C(O)(c1ccccc1)C1CCCCC1 (stereo unspecified)	-2	99*	-18	98*	0	-18
COCCn1c2nc(=O)n(-c3ccccc3)c(=O)c-2nc2ccccc21	28*	17	-6	8	65*	-12
CC1CN(C(=O)c2ccc(Br)c(S(=O)(=O)N3CCOCC3)c2)CC(C)O1 (stereo unspecified)	1	-16	-2	-6	1	7
Cc1ccc(S(=O)(=O)N2CCC(C(N)=O)CC2)cc1C(=O)NC1CCCCC1	2	-7	11	-6	0	21*
Fc1ccc(-c2[nH]ncc2CN2CCN(c3ccc(F)cc3)CC2)cc1	31*	2	2	5	9	-4
Cn1cc([N+](=O)[O-])c(C(=O)NC2CCCC2)n1	-4	0	-4	19	1	2
CC(C)C[C@H](NC(=O)OC(C)(C)C)C(=O)N1CCC(C(=O)N[C@@H](Cc2c[nH]c3ccccc23)C(=O)O)CC1	-3	-1	4	3	2	4
CCc1c(-c2ccc(Cl)cc2)ncn1Cc1cccc(-c2ccccc2)c1	-5	-1	-7	-4	2	-7
COC(=O)[C@H](C)NC(=O)NC(C)CCc1ccccc1 (stereo partly specified)	-2	-1	2	3	2	20*
O=C(NNS(=O)(=O)c1ccc2ccccc2c1)C1CCN(Cc2ccccc2)CC1	-4	41*	-23	46*	2	-23
COc1ccccc1-c1cc(C(F)(F)F)nc(S(=O)(=O)CCCC(=O)O)n1	-3	4	3	6	0	7
Nc1ncnc2c1ncn2[C@H]1C[C@H](O)[C@@H](COP(=O)(O)O)O1	0	30*	1	-1	1	-2
COc1ccc(S(=O)(=O)Nc2ccc(S(=O)(=O)NCC3CCCO3)cc2)cc1 (stereo unspecified)	1	2	-5	14	3	-1
O=C(Nc1ccc(F)cc1)C(c1ccncc1)N1CCN(C(=O)c2ccco2)CC1 (stereo unspecified)	1	-4	20*	-13	0	15
O=C(NCc1cccnc1)NC1(C(F)(F)F)Oc2ccccc2O1	-7	-3	40*	-15	0	-1
CCN(CC(=O)Nc1ccc(OC)cc1)C(=O)CN1C(=O)NC(C)(c2ccc3ccccc3c2)C1=O (stereo unspecified)	-6	4	-11	32*	4	-3
O=C(Nc1ccccc1)Nc1ccccc1C(=O)NCc1ccccc1	-4	-9	-8	-1	5	-6
